Measured values published in ChEMBL document CHEMBL3822397, “Synthesis and bioevaluation of novel benzodipyranone derivatives as P-glycoprotein inhibitors for multidrug resistance reversal agents” (Eur J Med Chem, 2016).
Activity calls are given as the source filed them. No cut-off for these calls is given here.

Tests used:
HEK293 [1] = experiment: Potentiation of doxorubicin-induced cytotoxicity in Flp-In-293 cells assessed as reduction in doxorubicin IC50 at 10 uM after 72 hrs by SRB assay relative to control; format: functional, Homo sapiens
[2] = target: T1, ATP-dependent translocase ABCB1 (Homo sapiens, UniProt P08183); experiment: Inhibition of full length human ABCB1 expressed in Flp-In-293 cells assessed as potentiation of paclitaxel-induced cytotoxicity at 8 uM after 72 hrs by SRB assay relative to control; format: cell-based
T1 sequence (P08183 whole entry): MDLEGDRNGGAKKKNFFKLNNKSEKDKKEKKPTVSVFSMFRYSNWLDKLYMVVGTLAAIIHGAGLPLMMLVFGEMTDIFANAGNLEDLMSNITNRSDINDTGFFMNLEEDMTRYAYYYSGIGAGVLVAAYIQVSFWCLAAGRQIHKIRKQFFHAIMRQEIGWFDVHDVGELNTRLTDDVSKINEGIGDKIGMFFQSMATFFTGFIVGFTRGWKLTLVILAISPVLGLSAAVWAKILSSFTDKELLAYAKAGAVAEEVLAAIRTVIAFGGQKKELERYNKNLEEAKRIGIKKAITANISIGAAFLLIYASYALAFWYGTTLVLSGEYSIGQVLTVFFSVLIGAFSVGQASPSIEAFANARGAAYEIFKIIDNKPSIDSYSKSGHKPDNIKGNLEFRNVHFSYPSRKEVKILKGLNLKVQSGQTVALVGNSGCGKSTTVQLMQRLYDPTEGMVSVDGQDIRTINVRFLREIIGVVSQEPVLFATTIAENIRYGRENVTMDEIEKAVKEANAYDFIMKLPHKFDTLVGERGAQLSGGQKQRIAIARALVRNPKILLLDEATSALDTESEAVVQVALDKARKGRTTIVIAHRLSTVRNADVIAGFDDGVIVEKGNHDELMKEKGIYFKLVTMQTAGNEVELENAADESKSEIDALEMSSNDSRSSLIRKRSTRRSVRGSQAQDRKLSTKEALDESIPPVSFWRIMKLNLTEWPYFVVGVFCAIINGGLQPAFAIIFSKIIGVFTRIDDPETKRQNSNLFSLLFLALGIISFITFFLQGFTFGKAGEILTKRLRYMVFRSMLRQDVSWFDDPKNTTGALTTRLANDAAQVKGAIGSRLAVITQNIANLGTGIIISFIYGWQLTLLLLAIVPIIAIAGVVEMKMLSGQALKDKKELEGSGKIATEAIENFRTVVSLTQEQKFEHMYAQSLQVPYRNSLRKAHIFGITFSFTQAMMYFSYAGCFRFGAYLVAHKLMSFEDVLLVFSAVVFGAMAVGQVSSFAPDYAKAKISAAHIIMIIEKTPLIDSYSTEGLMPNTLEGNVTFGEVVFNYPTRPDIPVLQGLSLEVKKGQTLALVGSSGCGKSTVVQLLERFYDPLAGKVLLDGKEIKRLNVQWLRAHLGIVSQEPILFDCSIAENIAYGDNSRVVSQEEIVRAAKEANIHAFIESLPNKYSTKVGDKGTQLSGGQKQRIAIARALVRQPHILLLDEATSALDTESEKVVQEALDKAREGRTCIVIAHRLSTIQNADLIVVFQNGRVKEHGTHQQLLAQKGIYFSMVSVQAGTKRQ

HEK293 [3] = experiment: Potentiation of paclitaxel-induced cytotoxicity in Flp-In-293 cells assessed as reduction in paclitaxel IC50 at 8 uM after 72 hrs by SRB assay relative to control; format: functional, Homo sapiens
HEK293 [4] = experiment: Potentiation of vincristine-induced cytotoxicity in Flp-In-293 cells assessed as reduction in vincristine IC50 at 8 uM after 72 hrs by SRB assay relative to control; format: functional, Homo sapiens
HEK293 [5] = experiment: Downregulation of ABCB1 mRNA expression in Flp-In-293 cells transfected with full length human ABCB1 at 5 uM after 72 hrs by RT-PCR analysis; format: functional, cell-based
Procedure, shortened: (§1)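 ABCB1 mRNA measured after treating ABCB1/Flp-In-293 cells with test compounds for 72 hr. Data given as mean ± SE of three experiments, each in triplicate.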

HEK293 [6] = experiment: Effect on ABCB1 mRNA expression in Flp-In-293 cells at 5 uM after 72 hrs by RT-PCR analysis; format: ADME, cell-based; conditions: human, flp-in-293, 72 h; procedure, shortened: as §1
HEK293 [7] = experiment: Potentiation of doxorubicin-induced cytotoxicity in Flp-In-293 cells assessed as reduction in doxorubicin IC50 at 8 uM after 72 hrs by SRB assay relative to control; format: functional, Homo sapiens
[8] = target: T1, ATP-dependent translocase ABCB1; experiment: Inhibition of full length human ABCB1 expressed in Flp-In-293 cells assessed as potentiation of doxorubicin-induced cytotoxicity at 10 uM after 72 hrs by SRB assay relative to control; format: cell-based
HEK293 [9] = experiment: Potentiation of paclitaxel-induced cytotoxicity in Flp-In-293 cells assessed as reduction in paclitaxel IC50 at 10 uM after 72 hrs by SRB assay relative to control; format: functional, Homo sapiens
[10] = target: T1, ATP-dependent translocase ABCB1; experiment: Inhibition of full length human ABCB1 expressed in Flp-In-293 cells assessed as potentiation of vincristine-induced cytotoxicity at 10 uM after 72 hrs by SRB assay relative to control; format: cell-based
[11] = target: T1, ATP-dependent translocase ABCB1; experiment: Inhibition of full length human ABCB1 expressed in Flp-In-293 cells at 5 uM incubated for 30 mins by calcein-AM uptake assay relative to control; format: cell-based; conditions: 0.5 h
[12] = target: T1, ATP-dependent translocase ABCB1; experiment: Inhibition of full length human ABCB1 expressed in Flp-In-293 cells assessed as potentiation of paclitaxel-induced cytotoxicity at 10 uM after 72 hrs by SRB assay relative to control; format: cell-based
[13] = target: T1, ATP-dependent translocase ABCB1; experiment: Inhibition of full length human ABCB1 expressed in Flp-In-293 cells assessed as potentiation of vincristine-induced cytotoxicity at 8 uM after 72 hrs by SRB assay relative to control; format: cell-based
[14] = target: T1, ATP-dependent translocase ABCB1; experiment: Inhibition of full length human ABCB1 expressed in Flp-In-293 cells assessed as potentiation of doxorubicin-induced cytotoxicity at 8 uM after 72 hrs by SRB assay relative to control; format: cell-based
[15] = target: T1, ATP-dependent translocase ABCB1; experiment: Inhibition of full length human ABCB1 expressed in Flp-In-293 cells at 2.5 uM incubated for 30 mins by calcein-AM uptake assay relative to control; format: cell-based; conditions: 0.5 h
HEK293 [16] = experiment: Potentiation of vincristine-induced cytotoxicity in Flp-In-293 cells assessed as reduction in vincristine IC50 at 10 uM after 72 hrs by SRB assay relative to control; format: functional, Homo sapiens
[17] = Potentiation of paclitaxel-induced cytotoxicity in human HeLaS3 assessed as reduction in paclitaxel IC50 at 8 uM after 72 hrs by SRB assay relative to control; format: functional, HeLa S3
[18] = target: T1, ATP-dependent translocase ABCB1; experiment: Inhibition of ABCB1 in human KBVIN cells assessed as potentiation of paclitaxel-induced cytotoxicity at 8 uM after 72 hrs by SRB assay relative to control; format: cell-based
[19] = Potentiation of paclitaxel-induced cytotoxicity in human HeLaS3 assessed as reduction in paclitaxel IC50 at 10 uM after 72 hrs by SRB assay relative to control; format: functional, HeLa S3
[20] = Potentiation of vincristine-induced cytotoxicity in human HeLaS3 assessed as reduction in vincristine IC50 at 8 uM after 72 hrs by SRB assay relative to control; format: functional, HeLa S3
[21] = target: T1, ATP-dependent translocase ABCB1; experiment: Inhibition of ABCB1 in human KBVIN cells assessed as potentiation of paclitaxel-induced cytotoxicity at 10 uM after 72 hrs by SRB assay relative to control; format: cell-based
[22] = target: T1, ATP-dependent translocase ABCB1; experiment: Inhibition of ABCB1 in human KBVIN cells assessed as potentiation of vincristine-induced cytotoxicity at 8 uM after 72 hrs by SRB assay relative to control; format: cell-based
[23] = Potentiation of vincristine-induced cytotoxicity in human HeLaS3 assessed as reduction in vincristine IC50 at 10 uM after 72 hrs by SRB assay relative to control; format: functional, HeLa S3
[24] = target: T1, ATP-dependent translocase ABCB1; experiment: Inhibition of ABCB1 in human KBVIN cells assessed as potentiation of vincristine-induced cytotoxicity at 10 uM after 72 hrs by SRB assay relative to control; format: cell-based

COc1ccc(-c2coc3c(c(O)cc4occ(-c5ccc(OC)cc5)c(=O)c43)c2=O)cc1
fold change (FC) (HEK293 [1]): 2.1
fold change (FC) [2]: 2.1
fold change (FC) (HEK293 [3]): 2.7
fold change (FC) (HEK293 [4]): 6.6
Activity (HEK293 [5]): inactive
Activity (HEK293 [6]): Non-toxic
fold change (FC) (HEK293 [7]): 0.9
fold change (FC) [8]: 1.7
fold change (FC) (HEK293 [9]): 4.2
fold change (FC) [10]: 1.6
fold change (FC) [11]: 1.84
fold change (FC) [12]: 8.2
fold change (FC) [13]: 1.4
fold change (FC) [14]: 1.6
fold change (FC) [15]: 1.54
fold change (FC) (HEK293 [16]): 7.1

Cc1cccc(-c2coc3c(c(O)cc4occ(-c5cccc(C)c5)c(=O)c43)c2=O)c1
fold change (FC) [17]: 1.1
fold change (FC) (HEK293 [1]): 1.6
fold change (FC) [2]: 10.8
fold change (FC) (HEK293 [3]): 1.5
fold change (FC) (HEK293 [4]): 7.8
Activity (HEK293 [5]): Active
fold change (FC) [18]: 19
fold change (FC) [19]: 1.4
fold change (FC) [20]: 4.7
fold change (FC) (HEK293 [7]): 1.2
fold change (FC) [8]: 1.6
fold change (FC) (HEK293 [9]): 1.8
fold change (FC) [21]: 23.1
fold change (FC) [22]: 7.4
fold change (FC) [10]: 21
fold change (FC) [11]: 2.05
fold change (FC) [12]: 16.1
fold change (FC) [23]: 8.8
fold change (FC) [24]: 29.7
fold change (FC) [13]: 15.6
fold change (FC) [14]: 1.4
fold change (FC) [15]: 1.58
fold change (FC) (HEK293 [16]): 9.1
